Measurements published in ChEMBL document CHEMBL1128219, “In vitro antimalarial activity of chalcones and their derivatives” (J Med Chem, 1995).

Key:
Plasmodium falciparum [1] = experiment: In vitro antimalarial activity against chloroquine-resistant Plasmodium falciparum CDC/Indochina III W2; type: functional, organism-based
Procedure, shortened: (§1)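 Compound DMSO solution diluted 400-fold in RPMI 1640 containing 25 mM Hepes, 32 mM NaHCO3 and 10% human plasma, then 2-fold serial dilutions over 11 concentrations. Parasites exposed 48 h at 37 °C under 5% O2/5% CO2/90% N2, then [3H]hypoxanthine added for a further 18 h. DNA harvested onto glass filters and counted by scintillation. IC50 from logistic dose-response fit.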

[2] = Ratio of IC50 of W2 strain to D6 strain.; type: functional
Procedure, shortened: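 Resistance index is IC50 against chloroquine-resistant P. falciparum W2 (CDC/Indochina III) divided by IC50 against chloroquine-sensitive D6 (CDC/Sierra Leone I). Compounds dissolved in DMSO, diluted 400-fold into RPMI 1640 with 25 mM Hepes, 32 mM NaHCO3 and 10% human plasma, then 2-fold serially over 11 concentrations. Parasites were exposed for 48 h at 37 °C (5% O2, 5% CO2, 90% N2), then given [3H]hypoxanthine for 18 h. IC50 came from logistic fits.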

Plasmodium falciparum [3] = experiment: In vitro antimalarial activity against chloroquine-sensitive Plasmodium falciparum D6 (CDC/Sierra Leone I); type: functional, organism-based; procedure, shortened: as §1
[4] = Compound was evaluated for the pKa value in water at 20 degrees Centigrade; type: physicochemical
Plasmodium falciparum [5] = experiment: In vitro antimalarial activity against chloroquine-sensitive Plasmodium falciparum CDC/Sierra Leone I D6; Not active; type: functional, organism-based; procedure, shortened: as §1
Plasmodium falciparum [6] = experiment: In vitro antimalarial activity against chloroquine-resistant Plasmodium falciparum CDC/Indochina III W2; Not active; type: functional, organism-based; procedure, shortened: as §1
Plasmodium falciparum [7] = experiment: In vitro antimalarial activity against chloroquine-sensitive Plasmodium falciparum D6 (CDC/Sierra Leone I); Not active; type: functional, organism-based; procedure, shortened: as §1

SMILES: COc1ccc(C(=O)/C=C/c2ccc(C(F)(F)F)cc2)c(OC)c1
- IC50 (Plasmodium falciparum [1]): 0.75 µM
- Resistance index [2]: 1.1
- IC50 (Plasmodium falciparum [3]): 0.68 µM

SMILES: c1ccc2cnccc2c1 [ISOQUINOLINE]
- pKa [4]: 5.4

SMILES: COc1ccc(C(=O)/C=C/c2cc3ccccc3nc2Cl)cc1OC
- IC50 (Plasmodium falciparum [1]): 0.51 µM
- Resistance index [2]: 0.7
- IC50 (Plasmodium falciparum [3]): 0.72 µM

SMILES: O=C(/C=C\c1ccnc2ccccc12)c1cc(Cl)ccc1Cl
- IC50 (Plasmodium falciparum [1]): 0.23 µM
- Resistance index [2]: 1.2
- IC50 (Plasmodium falciparum [3]): 0.19 µM

SMILES: O=C(/C=C/c1cc2ccccc2nc1Cl)c1ccc(F)cc1F
- IC50 (Plasmodium falciparum [1]): 1 µM
- Resistance index [2]: 1
- IC50 (Plasmodium falciparum [3]): 0.98 µM

SMILES: COc1ccc(C(=O)/C=C/c2cccc(Cl)c2Cl)c(OC)c1
- IC50 (Plasmodium falciparum [1]): 1.38 µM
- Resistance index [2]: 1.1
- IC50 (Plasmodium falciparum [3]): 1.29 µM

SMILES: COc1ccc(/C=C/C(=O)c2ccc(Cl)cc2Cl)c(OC)c1
- IC50 (Plasmodium falciparum [1]): 3.8 µM
- Resistance index [2]: 1.1
- IC50 (Plasmodium falciparum [3]): 3.4 µM

SMILES: COc1ccc(OC)c(C(=O)/C=C\c2ccc(Cl)cc2Cl)c1
- IC50 (Plasmodium falciparum [1]): 0.75 µM
- Resistance index [2]: 0.8
- IC50 (Plasmodium falciparum [3]): 0.92 µM

SMILES: COc1ccc(C(=O)/C=C/c2cccc(Cl)c2Cl)cc1OC
- IC50 (Plasmodium falciparum [1]): 1.14 µM
- Resistance index [2]: 0.6
- IC50 (Plasmodium falciparum [3]): 1.96 µM

SMILES: COc1ccc(C(=O)CCc2ccc(Cl)cc2Cl)c(OC)c1
- IC50 (Plasmodium falciparum [5]): Not Active
- IC50 (Plasmodium falciparum [1]): > 15 µM
- IC50 (Plasmodium falciparum [3]): > 15 µM
- IC50 (Plasmodium falciparum [6]): Not Active

SMILES: COc1ccc(C(=O)/C=C/c2ccc(Cl)cc2Cl)c(OC)c1
- IC50 (Plasmodium falciparum [1]): 0.9 µM
- Resistance index [2]: 1.2
- IC50 (Plasmodium falciparum [3]): 0.77 µM

SMILES: COc1ccc(/C=C/C(=O)c2ccc(F)cc2F)c(OC)c1
- IC50 (Plasmodium falciparum [1]): 11.1 µM
- Resistance index [2]: 0.6
- IC50 (Plasmodium falciparum [3]): 19.1 µM

SMILES: O=C(/C=C/c1cc2ccccc2nc1Cl)c1cccnc1
- IC50 (Plasmodium falciparum [1]): 0.71 µM
- Resistance index [2]: 0.3
- IC50 (Plasmodium falciparum [3]): 2.53 µM

SMILES: COc1cccc(OC)c1C(=O)/C=C\c1ccc(Cl)cc1
- IC50 (Plasmodium falciparum [1]): 0.77 µM
- Resistance index [2]: 0.6
- IC50 (Plasmodium falciparum [3]): 1.24 µM

SMILES: COc1ccc(C(=O)/C(C)=C/c2ccc(Cl)cc2Cl)c(OC)c1
- IC50 (Plasmodium falciparum [1]): 2.46 µM
- Resistance index [2]: 0.4
- IC50 (Plasmodium falciparum [3]): 6.26 µM

SMILES: COc1ccc(C(=O)/C=C/c2ccc(F)c(F)c2)c(OC)c1
- IC50 (Plasmodium falciparum [1]): 2.09 µM
- Resistance index [2]: 1
- IC50 (Plasmodium falciparum [3]): 2.1 µM

SMILES: COc1ccc(OC)c(C(=O)/C=C/c2cccc(Cl)c2Cl)c1
- IC50 (Plasmodium falciparum [1]): 0.92 µM
- Resistance index [2]: 0.8
- IC50 (Plasmodium falciparum [3]): 1.1 µM

SMILES: COc1ccc(C(=O)/C=C\c2ccc(Cl)cc2Cl)c(OC)c1OC
- IC50 (Plasmodium falciparum [1]): 0.36 µM
- Resistance index [2]: 0.8
- IC50 (Plasmodium falciparum [3]): 0.43 µM

SMILES: COc1ccc(/C=C(\C)C(=O)c2ccc(Cl)cc2Cl)c(OC)c1
- IC50 (Plasmodium falciparum [1]): > 14 µM
- IC50 (Plasmodium falciparum [3]): > 14 µM
- IC50 (Plasmodium falciparum [6]): Not Active
- IC50 (Plasmodium falciparum [7]): Not Active

SMILES: COc1ccc(C(=O)/C=C/c2cc3ccccc3nc2Cl)c(OC)c1
- IC50 (Plasmodium falciparum [1]): 1 µM
- Resistance index [2]: 0.8
- IC50 (Plasmodium falciparum [3]): 1.29 µM

SMILES: O=C(/C=C\c1ccnc2ccccc12)c1ccc(Cl)c(Cl)c1
- IC50 (Plasmodium falciparum [1]): 0.8 µM
- Resistance index [2]: 0.5
- IC50 (Plasmodium falciparum [3]): 1.69 µM

SMILES: COc1ccc(C(=O)CCc2ccc(F)c(F)c2)c(OC)c1
- IC50 (Plasmodium falciparum [1]): > 16 µM
- IC50 (Plasmodium falciparum [3]): > 16 µM
- IC50 (Plasmodium falciparum [6]): Not Active
- IC50 (Plasmodium falciparum [7]): Not Active

SMILES: COc1ccc(C(=O)/C=C/c2ccc(F)cc2F)c(OC)c1
- IC50 (Plasmodium falciparum [1]): 1.9 µM
- Resistance index [2]: 1
- IC50 (Plasmodium falciparum [3]): 1.95 µM

SMILES: O=C(/C=C/c1ccc(Cl)cc1Cl)c1ccc(-n2ccnc2)cc1
- IC50 (Plasmodium falciparum [1]): 1.18 µM
- Resistance index [2]: 1.3
- IC50 (Plasmodium falciparum [3]): 0.9 µM
